From ChEMBL document CHEMBL1143250, “Synthesis and bioevaluation of 22-hydroxyacuminatine analogs” (Bioorg Med Chem Lett, 2008)
Values after ≈ are worked out from the molar mass of the structure shown. Active and inactive are the calls of the source. The rule behind the calls is not given here.

Key:
HT-29 [1] = assay: Antiproliferative activity against human HT29 cells at 2 uM after 96 hrs; assay type: functional, cell-based
Outline: (§1)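 Cytostatic growth-inhibition assay: cells were exposed to compound for 96 h. The IC50 is the concentration giving 50% inhibition of cell growth. Compounds were dissolved in DMSO, and the top concentration was capped by the final DMSO level in the mixture. Compounds showing no inhibition up to the highest concentration tested were scored not active.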

[2] = Antiproliferative activity against human MIA PaCa cells after 96 hrs; assay type: functional, cell-based; outline: as §1
DU-145 [3] = assay: Antiproliferative activity against human DU145 cells after 96 hrs; assay type: functional, cell-based; conditions: DU-145, 96 h; outline: as §1
DU-145 [4] = assay: Antiproliferative activity against human DU145 cells at 2 uM after 96 hrs; assay type: functional, cell-based; outline: as §1
HT-29 [5] = assay: Antiproliferative activity against human HT29 cells after 96 hrs; assay type: functional, cell-based; conditions: HT-29, 96 h; outline: as §1
KB = assay: Cytotoxicity against human KB cells; assay type: functional; conditions: read-out: ED50 (the source's name)
P388 = assay: Cytotoxicity against mouse P388 cells; assay type: functional; conditions: read-out: ED50 (the source's name)
PaCa = assay: Antiproliferative activity against human MIA PaCa cells at 2 uM after 96 hrs; assay type: functional, cell-based; outline: as §1

For `CCc1c2c(nc3ccc(OC)cc13)-c1cc3c(CO)cccc3c(=O)n1C2`, the Activity (HT-29 [1]) was “inactive”, the IC50 [2] was 810 nM and the IC50 (DU-145 [3]) was 1810 nM.

In the case of `CCc1c2c(nc3cc4c(cc13)OCCO4)-c1cc3c(C(=O)OC)cccc3c(=O)n1C2`, the Activity (HT-29 [1]) is reported as “inactive”, the IC50 [2] is reported as 1400 nM and the Activity (DU-145 [4]) is reported as “inactive”.

In the case of `CCc1c2c(nc3ccc(Cl)cc13)-c1cc3c(CO)cccc3c(=O)n1C2`, the Activity (HT-29 [1]) is reported as “inactive”, the IC50 [2] is reported as 810 nM and the IC50 (DU-145 [3]) is reported as 1690 nM.

For `CCc1c2c(nc3ccc(O)cc13)-c1cc3c(c(=O)n1C2)COC(=O)[C@]3(O)CC` [7-ETHYL-10-HYDROXYCAMPTOTHECIN], the IC50 [2] was 6 nM, the IC50 (HT-29 [5]) was 12 nM and the IC50 (DU-145 [3]) was 4 nM.

In the case of `O=c1c2cccc(CO)c2cc2n1Cc1cc3ccccc3nc1-2`, the Activity (HT-29 [1]) is reported as “inactive”, the IC50 [2] is reported as 1010 nM and the EC50 (KB) is reported as 0.61 µg/mL (≈ 1.94 µM). For the same compound, the Activity (DU-145 [4]) was “inactive” and the EC50 (P388) was 1.32 µg/mL (≈ 4.2 µM).

In the case of `CCc1c2c(nc3ccc(OC)cc13)-c1cc3c(C(=O)OC)cccc3c(=O)n1C2`, the Activity (HT-29 [1]) is reported as “inactive”, the Activity (DU-145 [4]) is reported as “inactive” and the Activity (PaCa) is reported as “inactive”.

For `COC(=O)c1cccc2c(=O)n3c(cc12)-c1nc2ccc(OC)cc2c(C)c1C3`, the Activity (HT-29 [1]) was “inactive”, the IC50 [2] was 1990 nM and the Activity (DU-145 [4]) was “inactive”.

With `CCc1c2c(nc3ccc(C)cc13)-c1cc3c(C(=O)OC)cccc3c(=O)n1C2` the Activity (HT-29 [1]) was “inactive”, the IC50 [2] was 1810 nM and the Activity (DU-145 [4]) was “inactive”.

In the case of `COC(=O)c1cccc2c(=O)n3c(cc12)-c1nc2ccccc2cc1C3`, the Activity (HT-29 [1]) is reported as “inactive”, the IC50 [2] is reported as 1010 nM and the Activity (DU-145 [4]) is reported as “inactive”.

With `CCc1c2c(nc3ccc(Cl)cc13)-c1cc3c(C(=O)OC)cccc3c(=O)n1C2` the Activity (HT-29 [1]) was “inactive”, the IC50 [2] was 1500 nM and the Activity (DU-145 [4]) was “inactive”.

In the case of `O=c1c2cccc(CO)c2cc2n1Cc1cc3cc(Cl)ccc3nc1-2`, the Activity (HT-29 [1]) is reported as “inactive”, the IC50 [2] is reported as 1700 nM and the Activity (DU-145 [4]) is reported as “inactive”.

With `CCc1c2c(nc3ccc(C)cc13)-c1cc3c(CO)cccc3c(=O)n1C2` the Activity (HT-29 [1]) was “inactive”, the IC50 [2] was 1140 nM and the Activity (DU-145 [4]) was “inactive”.

For `COC(=O)c1cccc2c(=O)n3c(cc12)-c1nc2ccc(C)cc2c(CCl)c1C3`, the Activity (HT-29 [1]) was “inactive”, the IC50 [2] was 1350 nM and the Activity (DU-145 [4]) was “inactive”.
